Laboratory results as given in ChEMBL document CHEMBL3351928, “Discovery of clinical candidate 1-(4-(3-(4-(1H-benzo[d]imidazole-2-carbonyl)phenoxy)pyrazin-2-yl)piperidin-1-yl)ethanone (AMG 579), a potent, selective, and efficacious inhibitor of phosphodiesterase 10A (PDE10A)” (J Med Chem, 2014).

Assays:
[1] = target: cAMP and cAMP-inhibited cGMP 3',5'-cyclic phosphodiesterase 10A (Homo sapiens, UniProt Q9Y233); experiment: Inhibition of human recombinant PDE10A using cAMP as substrate incubated for 30 mins prior to substrate addition measured after 3 hrs to overnight by IMAP FRET assay
cAMP and cAMP-inhibited cGMP 3',5'-cyclic phosphodiesterase 10A, sequence (Q9Y233 whole entry): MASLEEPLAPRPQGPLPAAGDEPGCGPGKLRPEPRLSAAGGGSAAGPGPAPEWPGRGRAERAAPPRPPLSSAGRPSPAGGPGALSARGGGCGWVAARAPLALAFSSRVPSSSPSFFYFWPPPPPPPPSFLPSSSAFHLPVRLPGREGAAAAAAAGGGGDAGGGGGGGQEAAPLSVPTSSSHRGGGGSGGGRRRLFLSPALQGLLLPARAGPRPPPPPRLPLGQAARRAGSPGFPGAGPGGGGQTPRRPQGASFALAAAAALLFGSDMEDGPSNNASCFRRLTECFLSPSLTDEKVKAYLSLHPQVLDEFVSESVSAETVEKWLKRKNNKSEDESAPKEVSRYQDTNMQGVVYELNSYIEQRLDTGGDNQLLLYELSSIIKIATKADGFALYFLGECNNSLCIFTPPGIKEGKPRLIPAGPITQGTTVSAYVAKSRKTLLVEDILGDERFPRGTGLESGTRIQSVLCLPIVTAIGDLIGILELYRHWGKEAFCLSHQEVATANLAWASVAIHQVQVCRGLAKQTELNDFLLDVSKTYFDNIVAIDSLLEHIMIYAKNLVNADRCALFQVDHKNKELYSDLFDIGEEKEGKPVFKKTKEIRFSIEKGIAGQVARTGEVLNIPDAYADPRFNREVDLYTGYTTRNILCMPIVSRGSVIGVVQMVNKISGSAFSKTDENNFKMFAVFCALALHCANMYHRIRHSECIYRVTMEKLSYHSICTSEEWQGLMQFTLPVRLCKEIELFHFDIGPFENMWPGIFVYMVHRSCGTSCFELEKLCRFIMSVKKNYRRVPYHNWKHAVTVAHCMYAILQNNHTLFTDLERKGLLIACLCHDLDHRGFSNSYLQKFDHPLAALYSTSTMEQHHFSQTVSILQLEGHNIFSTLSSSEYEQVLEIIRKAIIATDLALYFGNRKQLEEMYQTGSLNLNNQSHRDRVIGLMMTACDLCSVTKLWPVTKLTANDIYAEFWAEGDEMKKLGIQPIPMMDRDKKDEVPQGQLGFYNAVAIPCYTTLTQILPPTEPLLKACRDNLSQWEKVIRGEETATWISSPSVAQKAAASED

[2] = Metabolic stability in human liver microsomes assessed as clearance at 1 uM in presence of NADPH at 37 degC incubated for 30 mins; format: ADME; conditions: read-out: CLH
[3] = Metabolic stability in rat liver microsomes assessed as clearance at 1 uM in presence of NADPH at 37 degC incubated for 30 mins; format: ADME; conditions: read-out: CLH
Rattus norvegicus [4] = experiment: Target occupancy of PDE10A in Sprague-Dawley rat striatum at 10 mg/kg, po administered as single dose measured 1 hr post dosing and 10 mins post iv dosing of tracer by LC-MS/MS method; format: functional
Rattus norvegicus [5] = experiment: Target occupancy of PDE10A in Sprague-Dawley rat striatum measured 1 hr post dosing and 10 mins post iv dosing of tracer by LC-MS/MS method; format: functional, organism-based
Summary of the method: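 Sprague-Dawley rats received oral doses of 0.1, 0.3, 1, 3, 10 and 30 mg/kg, n = 4 per dose. Tissue was taken 1 h after dosing and 10 min after IV tracer. Striatal tracer was compared with thalamic tracer by LC-MS/MS. An occupancy EC50 was calculated against total plasma concentration.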

Rattus norvegicus [6] = experiment: Reversal of PCP-induced hyperlocomotor activity in Sprague-Dawley rat assessed as effect on locomotor activity administered orally 1 hr before PCP dosing and measured at 10 mins intervals over 2 hrs period; format: functional; conditions: po, read-out: MED
Summary of the method: (§1)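 Adult male Sprague-Dawley rats (250–280 g) were first acclimated to the test cage for 60 min. They then received oral doses of 0.1, 0.3, 1 or 3 mg/kg, n = 10. After 1 h they were given PCP 8 mg/kg subcutaneously. Photobeam breaks were collected at 10 min intervals and compiled over 2 h. Groups were compared with vehicle by one-way ANOVA followed by Dunnett's test, and the minimum effective dose was determined.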

Rattus norvegicus [7] = experiment: Effect on locomotor activity in orally dosed Sprague-Dawley rat measured at 10 mins intervals over 2 hrs period; format: ADME, organism-based; conditions: in vivo, po; summary of the method: as §1
[8] = Clearance in rat at 2 mg/kg, iv; format: ADME, organism-based; parameters: dose 2 mg/kg, route intravenous; conditions: in vivo
[9] = Clearance in dog at 0.5 mg/kg, iv; format: ADME, organism-based, Canis lupus familiaris; parameters: dose 0.5 mg/kg, route intravenous; conditions: in vivo
[10] = Clearance in non-human primates at 0.5 mg/kg, iv; format: ADME, organism-based; parameters: dose 0.5 mg/kg, route intravenous; conditions: monkey, in vivo
[11] = Volume of distribution at steady state in rat at 2 mg/kg, iv; format: ADME, organism-based; parameters: dose 2 mg/kg, route intravenous; conditions: in vivo, read-out: Vdss
[12] = Volume of distribution at steady state in dog at 0.5 mg/kg, iv; format: ADME, organism-based, Canis lupus familiaris; parameters: dose 0.5 mg/kg, route intravenous; conditions: in vivo, read-out: Vdss
[13] = Volume of distribution at steady state in non-human primates at 0.5 mg/kg, iv; format: ADME, organism-based; parameters: dose 0.5 mg/kg, route intravenous; conditions: monkey, in vivo, read-out: Vdss
[14] = (§2) AUC in rat at 2 mg/kg, iv; format: ADME, organism-based, Plasma; parameters: dose 2 mg/kg, route intravenous; conditions: plasma
[15] = (§3) AUC in rat at 10 mg/kg, po; format: ADME, organism-based, Plasma; parameters: dose 10 mg/kg, route oral; conditions: plasma
[16] = AUC in dog at 0.5 mg/kg, iv; format: ADME, organism-based, Canis lupus familiaris; parameters: dose 0.5 mg/kg, route intravenous; conditions: plasma
[17] = AUC in dog at 1 mg/kg, po; format: ADME, organism-based, Canis lupus familiaris; parameters: dose 1 mg/kg, route oral; conditions: plasma
[18] = AUC in non-human primates at 0.5 mg/kg, iv; format: ADME, organism-based; parameters: dose 0.5 mg/kg, route intravenous; conditions: monkey, plasma
[19] = AUC in non-human primates at 0.5 mg/kg, po; format: ADME, organism-based; parameters: dose 0.5 mg/kg, route oral; conditions: monkey, plasma
[20] = Half life in rat at 2 mg/kg, iv; format: ADME, organism-based; parameters: dose 2 mg/kg, route intravenous; conditions: in vivo
[21] = Half life in rat at 10 mg/kg, po; format: ADME, organism-based; parameters: dose 10 mg/kg, route oral; conditions: in vivo
[22] = Half life in dog at 0.5 mg/kg, iv; format: ADME, organism-based, Canis lupus familiaris; parameters: dose 0.5 mg/kg, route intravenous; conditions: in vivo
[23] = Half life in dog at 1 mg/kg, po; format: ADME, organism-based, Canis lupus familiaris; parameters: dose 1 mg/kg, route oral; conditions: in vivo
[24] = Half life in non-human primates at 0.5 mg/kg, iv; format: ADME, organism-based; parameters: dose 0.5 mg/kg, route intravenous; conditions: monkey, in vivo
[25] = Half life in non-human primates at 0.5 mg/kg, po; format: ADME, organism-based; parameters: dose 0.5 mg/kg, route oral; conditions: monkey, in vivo
[26] = (§4) Oral bioavailability in rat at 10 mg/kg; format: ADME, organism-based; conditions: in vivo
[27] = Oral bioavailability in dog at 1 mg/kg; format: ADME, organism-based, Canis lupus familiaris; conditions: in vivo
[28] = Oral bioavailability in non-human primates at 0.5 mg/kg; format: ADME, organism-based; conditions: monkey, in vivo
Phosphodiesterase 1 = Phosphodiesterase 1 (Homo sapiens, UniProt P54750+Q01064+Q14123); experiment: Inhibition of PDE1 (unknown origin); format: protein assay
[29] = target: cGMP-dependent 3',5'-cyclic phosphodiesterase (Homo sapiens, UniProt O00408); experiment: Inhibition of PDE2 (unknown origin)
cGMP-dependent 3',5'-cyclic phosphodiesterase, sequence (O00408 whole entry): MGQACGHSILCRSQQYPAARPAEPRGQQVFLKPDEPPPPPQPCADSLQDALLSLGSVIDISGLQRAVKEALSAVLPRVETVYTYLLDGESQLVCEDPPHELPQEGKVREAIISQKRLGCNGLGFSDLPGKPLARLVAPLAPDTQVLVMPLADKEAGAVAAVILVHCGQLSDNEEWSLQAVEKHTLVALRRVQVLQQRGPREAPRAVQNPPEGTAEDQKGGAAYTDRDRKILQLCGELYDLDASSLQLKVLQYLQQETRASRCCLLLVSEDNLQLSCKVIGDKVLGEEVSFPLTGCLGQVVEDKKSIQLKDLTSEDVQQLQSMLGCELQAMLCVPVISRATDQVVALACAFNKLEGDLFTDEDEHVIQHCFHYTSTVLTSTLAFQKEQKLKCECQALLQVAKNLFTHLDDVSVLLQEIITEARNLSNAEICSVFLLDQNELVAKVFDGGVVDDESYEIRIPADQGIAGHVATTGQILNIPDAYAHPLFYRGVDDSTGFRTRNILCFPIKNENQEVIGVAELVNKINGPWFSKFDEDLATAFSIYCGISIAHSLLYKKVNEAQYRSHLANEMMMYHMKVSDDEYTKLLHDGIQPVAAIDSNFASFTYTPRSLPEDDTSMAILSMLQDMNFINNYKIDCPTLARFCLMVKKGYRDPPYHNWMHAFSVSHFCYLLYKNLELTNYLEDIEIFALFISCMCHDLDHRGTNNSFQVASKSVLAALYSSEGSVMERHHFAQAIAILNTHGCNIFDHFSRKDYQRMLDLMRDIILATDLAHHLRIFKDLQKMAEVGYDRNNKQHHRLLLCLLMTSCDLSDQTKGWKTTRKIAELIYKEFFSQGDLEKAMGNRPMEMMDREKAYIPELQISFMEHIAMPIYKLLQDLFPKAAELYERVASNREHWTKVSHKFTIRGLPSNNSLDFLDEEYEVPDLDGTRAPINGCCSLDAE

Phosphodiesterase 3 = Phosphodiesterase 3 (Homo sapiens, UniProt Q14432+Q13370); experiment: Inhibition of PDE3 (unknown origin); format: protein assay
Phosphodiesterase 4 = Phosphodiesterase 4 (Homo sapiens, UniProt P27815+Q08499+Q07343+Q08493); experiment: Inhibition of PDE4 (unknown origin); format: protein assay
[30] = target: cGMP-specific 3',5'-cyclic phosphodiesterase (Canis lupus familiaris, UniProt O77746); experiment: Inhibition of PDE5 (unknown origin); parameters: species or system Homo sapiens
Phosphodiesterase 6 = experiment: Inhibition of PDE6 (unknown origin); format: protein assay, Homo sapiens
Phosphodiesterase 7 = Phosphodiesterase 7 (Homo sapiens, UniProt Q13946+Q9NP56); experiment: Inhibition of PDE7 (unknown origin); format: protein assay
Phosphodiesterase 8 = Phosphodiesterase 8 (Homo sapiens, UniProt O95263+O60658); experiment: Inhibition of PDE8 (unknown origin); format: protein assay
[31] = target: High affinity cGMP-specific 3',5'-cyclic phosphodiesterase 9A (Homo sapiens, UniProt O76083); experiment: Inhibition of PDE9 (unknown origin)
High affinity cGMP-specific 3',5'-cyclic phosphodiesterase 9A, sequence (O76083 whole entry): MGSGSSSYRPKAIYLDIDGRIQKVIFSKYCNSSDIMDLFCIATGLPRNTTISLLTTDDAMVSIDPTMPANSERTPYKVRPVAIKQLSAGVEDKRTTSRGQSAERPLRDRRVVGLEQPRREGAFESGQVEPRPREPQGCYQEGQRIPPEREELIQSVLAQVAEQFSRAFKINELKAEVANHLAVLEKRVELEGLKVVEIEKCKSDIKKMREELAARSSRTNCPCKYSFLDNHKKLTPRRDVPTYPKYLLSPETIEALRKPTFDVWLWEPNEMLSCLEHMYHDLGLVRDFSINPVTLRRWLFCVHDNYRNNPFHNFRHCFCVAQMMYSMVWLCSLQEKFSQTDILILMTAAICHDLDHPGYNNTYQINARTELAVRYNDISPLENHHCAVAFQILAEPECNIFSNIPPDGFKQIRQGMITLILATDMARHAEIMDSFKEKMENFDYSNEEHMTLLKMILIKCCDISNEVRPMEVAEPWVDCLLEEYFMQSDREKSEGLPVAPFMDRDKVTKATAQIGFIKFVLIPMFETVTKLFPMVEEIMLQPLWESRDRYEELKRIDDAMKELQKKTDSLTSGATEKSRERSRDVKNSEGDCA

[32] = target: Dual 3',5'-cyclic-AMP and -GMP phosphodiesterase 11A (Homo sapiens, UniProt Q9HCR9); experiment: Inhibition of PDE11 (unknown origin)
Dual 3',5'-cyclic-AMP and -GMP phosphodiesterase 11A, sequence (Q9HCR9 whole entry): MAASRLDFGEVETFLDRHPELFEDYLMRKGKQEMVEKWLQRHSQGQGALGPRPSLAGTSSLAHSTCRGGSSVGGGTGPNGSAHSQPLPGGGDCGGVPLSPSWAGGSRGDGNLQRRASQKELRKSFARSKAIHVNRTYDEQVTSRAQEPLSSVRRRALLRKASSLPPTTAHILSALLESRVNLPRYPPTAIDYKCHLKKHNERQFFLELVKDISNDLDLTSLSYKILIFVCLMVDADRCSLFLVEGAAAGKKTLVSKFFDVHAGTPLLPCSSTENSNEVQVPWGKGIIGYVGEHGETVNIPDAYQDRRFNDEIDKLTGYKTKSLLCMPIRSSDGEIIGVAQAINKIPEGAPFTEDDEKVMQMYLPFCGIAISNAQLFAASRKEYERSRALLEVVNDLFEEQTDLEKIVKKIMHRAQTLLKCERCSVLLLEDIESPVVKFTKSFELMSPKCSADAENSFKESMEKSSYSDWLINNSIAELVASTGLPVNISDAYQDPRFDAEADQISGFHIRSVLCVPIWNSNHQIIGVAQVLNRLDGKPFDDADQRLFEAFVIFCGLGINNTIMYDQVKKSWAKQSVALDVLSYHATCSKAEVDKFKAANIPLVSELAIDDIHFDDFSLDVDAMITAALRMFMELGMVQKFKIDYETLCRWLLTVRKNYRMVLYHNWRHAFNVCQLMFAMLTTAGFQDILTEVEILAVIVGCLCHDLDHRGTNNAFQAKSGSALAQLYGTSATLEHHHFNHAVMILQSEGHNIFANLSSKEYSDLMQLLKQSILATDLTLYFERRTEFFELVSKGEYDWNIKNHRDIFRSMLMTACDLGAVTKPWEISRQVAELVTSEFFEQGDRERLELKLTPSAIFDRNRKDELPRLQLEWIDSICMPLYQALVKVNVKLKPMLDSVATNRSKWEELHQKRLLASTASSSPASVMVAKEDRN

[33] = Half life in dog at 0.5 mg/kg, po; format: ADME, organism-based, Canis lupus familiaris; parameters: dose 0.5 mg/kg, route oral; conditions: in vivo
[34] = Oral bioavailability in dog at 0.5 mg/kg; format: ADME, organism-based, Canis lupus familiaris; conditions: in vivo
[35] = AUC in dog at 0.5 mg/kg, po; format: ADME, organism-based, Canis lupus familiaris; parameters: dose 0.5 mg/kg, route oral; conditions: plasma
Rattus norvegicus [36] = experiment: as §2; format: ADME, organism-based, Plasma; parameters: dose 2 mg/kg, route intravenous; conditions: in vivo
Rattus norvegicus [37] = experiment: as §3; format: ADME, organism-based, Plasma; parameters: dose 10 mg/kg, route oral; conditions: in vivo
Rattus norvegicus [38] = experiment: as §4; format: ADME, organism-based; conditions: in vivo

SMILES	IC50 [1] [nM]	microsomal CLint at 1 µM [2] [µL/min/mg]	microsomal CLint at 1 µM [3] [µL/min/mg]	Occ (Rattus norvegicus [4]) [%]	EC50 (Rattus norvegicus [5]) [nM]	Occ (Rattus norvegicus [5])	minimal effective dose (Rattus norvegicus [6]) [mg/kg]	Activity (Rattus norvegicus [7])	clearance [8] [mL/min/kg]	clearance [9] [mL/min/kg]	clearance [10] [mL/min/kg]	Vd [11] [L/kg]	Vd [12] [L/kg]	Vd [13] [L/kg]	AUC [14] [µM·h]	AUC [15] [µM·h]	AUC [16] [µM·h]	AUC [18] [µM·h]	half-life [20] [h]	half-life [21] [h]	also measured
CC(=O)N1CCC(c2nccnc2Oc2ccc(C(=O)c3nc4ccccc4[nH]3)cc2)CC1	0.1	20	41	86.3	711	Dose-dependent effect	0.3	Non-toxic	9	1.23	5.67	0.81	0.77	0.83	8.31	19.8	13.7	3.41	3.16	3.35	AUC [17]: 16.9 µM·h; AUC [19]: 2.4 µM·h; half-life [22]: 6.89 h; half-life [23]: 11 h; half-life [24]: 1.09 h; half-life [25]: 2.48 h; bioavailability [26]: 49%; bioavailability [27]: 72%; bioavailability [28]: 71%; IC50 (Phosphodiesterase 1): > 30000 nM; IC50 [29]: > 30000 nM; IC50 (Phosphodiesterase 3): > 30000 nM; IC50 (Phosphodiesterase 4): > 30000 nM; IC50 [30]: > 30000 nM; IC50 (Phosphodiesterase 6): > 30000 nM; IC50 (Phosphodiesterase 7): > 30000 nM; IC50 (Phosphodiesterase 8): > 30000 nM; IC50 [31]: > 30000 nM; IC50 [32]: > 30000 nM
O=C(c1ccc(Oc2nccnc2C2CCOCC2)cc1)c1nc2ccccc2[nH]1	0.8	50	119	91	117	Dose-dependent effect	1	Non-toxic	10.3			2.27			7.75	7.93			4.26	3.99	bioavailability [26]: 22%
O=C(c1ccc(Oc2ncccc2C2CCOCC2)cc1)c1nc2ccccc2[nH]1		100	> 399	69.2																	
CC(=O)N1CCC(c2cccnc2Oc2ccc(C(=O)c3nc4ccccc4[nH]3)cc2)CC1	0.1	29	463	86.5	965	Dose-dependent effect	0.3	Non-toxic	50.5	0.867	13.7	31.2	0.5	1.62			21.5	1.61	23.1	1.72	half-life [33]: 5.07 h; bioavailability [34]: 45%; AUC [35]: 9.59 µM·h; AUC (Rattus norvegicus [36]): 1.62 µM·h; AUC (Rattus norvegicus [37]): 5.07 µM·h; half-life [22]: 7.41 h; half-life [24]: 1.26 h; F (Rattus norvegicus [38]): 63%
